In ChEMBL document CHEMBL2346596, “Spirocyclic β-site amyloid precursor protein cleaving enzyme 1 (BACE1) inhibitors: from hit to lowering of cerebrospinal fluid (CSF) amyloid β in a higher species” (J Med Chem, 2013):

How the values were obtained:
[1] = Clearance in mouse liver microsomes at 1 uM after 20 mins by LC-MS/MS analysis in presence of NADPH; type: ADME, Microsome
[2] = Free plasma concentration in Hartley guinea pig at 75 mg/kg, po formulated with 0.5% HPMC/0.5% Tween 80 after 5 hrs; type: ADME, organism-based, Cavia porcellus; design: dose 75 mg/kg, route oral; conditions: in vivo
How it was run: (§1)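 Male Hartley guinea pigs, 6−8 weeks, 250−350 g, 6−8 per group, given a single oral dose or vehicle at 4−5 mL/kg. Euthanized with euthasol 250 mg/kg ip at set times. Whole blood was taken post-mortem by cardiac puncture into EDTA and centrifuged at 4 °C. Plasma was stored at −20 °C for drug analysis.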

[3] = Clearance in human liver microsomes at 1 uM after 20 mins by LC-MS/MS analysis in presence of NADPH; type: ADME, Microsome
[4] = Clearance in cynomolgus monkey liver microsomes at 1 uM after 20 mins by LC-MS/MS analysis in presence of NADPH; type: ADME, Macaca fascicularis, Microsome
[5] = Clearance in guinea pig liver microsomes at 1 uM after 20 mins by LC-MS/MS analysis in presence of NADPH; type: ADME, Cavia porcellus, Microsome; conditions: read-out: CLH
[6] = Drug uptake in Hartley guinea pig CSF at 150 mg/kg, po formulated with 0.5% HPMC/0.5% Tween 80 after 5 hrs; type: ADME, organism-based, Cavia porcellus, Cerebrospinal fluid; design: dose 150 mg/kg, route oral; conditions: read-out: Drug uptake
How it was run: (§2)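 Male Hartley guinea pigs, 6–8 per group, were dosed orally at 4–5 mL/kg and euthanized with intraperitoneal euthasol at set times. CSF (40–100 μL) was collected post-mortem by cisterna magna puncture into tubes containing 10% BSA, then snap-frozen for analysis. Drug concentration was determined in the CSF; plasma and brain were also sampled.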

[7] = Free drug level in Hartley guinea pig brain at 75 mg/kg, po formulated with 0.5% HPMC/0.5% Tween 80 after 5 hrs; type: ADME, organism-based, Cavia porcellus; design: dose 75 mg/kg, route oral; conditions: in vivo
How it was run: (§3)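 Male Sprague–Dawley rats or male Hartley guinea pigs (6−8 weeks, 250−350 g), 6−8 per group, given vehicle or compound orally at 4−5 mL/kg. At set times after dosing, rats were killed by CO₂ and guinea pigs by ip euthasol (250 mg/kg). Plasma came from cardiac-puncture blood in EDTA. CSF was taken by cisterna magna puncture into 10% BSA and snap frozen.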

[8] = Unbound brain-to-plasma concentration ratio in Hartley guinea pig at 75 mg/kg, po formulated with 0.5% HPMC/0.5% Tween 80 after 5 hrs; type: ADME, organism-based, Cavia porcellus; design: dose 75 mg/kg, route oral; conditions: read-out: K(p,uu,brain)
[9] = Free plasma concentration in Hartley guinea pig at 150 mg/kg, po formulated with 0.5% HPMC/0.5% Tween 80 after 5 hrs; type: ADME, organism-based, Cavia porcellus; design: dose 150 mg/kg, route oral; conditions: in vivo; how it was run: as §3
[10] = Drug uptake in Hartley guinea pig CSF at 75 mg/kg, po formulated with 0.5% HPMC/0.5% Tween 80 after 5 hrs; type: ADME, organism-based, Cavia porcellus, Cerebrospinal fluid; design: dose 75 mg/kg, route oral; conditions: read-out: Drug uptake; how it was run: as §3
[11] = Clearance in rat liver microsomes at 1 uM after 20 mins by LC-MS/MS analysis in presence of NADPH; type: ADME, Microsome
[12] = Free plasma concentration in Hartley guinea pig at 50 mg/kg, po formulated with 40/10/50 PEG/ethanol/H2O after 3 hrs; type: ADME, organism-based, Cavia porcellus; design: dose 50 mg/kg, route oral; conditions: in vivo; how it was run: as §1
[13] = Drug uptake in Hartley guinea pig CSF at 150 mg/kg, po formulated with 40/10/50 PEG/ethanol/H2O after 3 hrs; type: ADME, organism-based, Cavia porcellus, Cerebrospinal fluid; design: dose 150 mg/kg, route oral; conditions: read-out: Drug uptake; how it was run: as §2
[14] = Free plasma concentration in Hartley guinea pig at 150 mg/kg, po formulated with 40/10/50 PEG/ethanol/H2O after 3 hrs; type: ADME, organism-based, Cavia porcellus; design: dose 150 mg/kg, route oral; conditions: in vivo; how it was run: as §3
[15] = Drug uptake in Hartley guinea pig CSF at 50 mg/kg, po formulated with 40/10/50 PEG/ethanol/H2O after 3 hrs; type: ADME, organism-based, Cavia porcellus, Cerebrospinal fluid; design: dose 50 mg/kg, route oral; conditions: read-out: Drug uptake; how it was run: as §2
[16] = tested on: Brain; assay: Free drug level in mouse brain at 10 mg/kg, po after 1 hr; type: ADME, organism-based; design: dose 10 mg/kg, route oral; conditions: in vivo
[17] = Oral bioavailability in mouse at 10 mg/kg; type: ADME, organism-based; conditions: in vivo
[18] = Unbound brain-to-plasma concentration ratio in mouse at 10 mg/kg, po after 4 hrs; type: ADME, organism-based; design: dose 10 mg/kg, route oral; conditions: brain and plasma (unbound), read-out: K(p,uu,brain)
[19] = tested on: Plasma; assay: Free plasma concentration in mouse at 10 mg/kg, po after 1 hr; type: ADME, organism-based; design: dose 10 mg/kg, route oral; conditions: in vivo
[20] = tested on: Plasma; assay: Free plasma concentration in mouse at 10 mg/kg, po after 4 hrs; type: ADME, organism-based; design: dose 10 mg/kg, route oral; conditions: in vivo
[21] = Unbound brain-to-plasma concentration ratio in mouse at 10 mg/kg, po after 1 hr; type: ADME, organism-based; design: dose 10 mg/kg, route oral; conditions: brain and plasma (unbound), read-out: K(p,uu,brain)
[22] = Clearance in mouse at 3 mg/kg, iv and 10 mg/kg, po; type: ADME, organism-based; conditions: in vivo
[23] = tested on: Brain; assay: Free drug level in mouse brain at 10 mg/kg, po after 4 hrs; type: ADME, organism-based; design: dose 10 mg/kg, route oral; conditions: in vivo

| SMILES | CLhep predicted at 1 µM [1] | CLhep predicted at 1 µM [3] | CLhep predicted at 1 µM [4] | CLint scaled at 1 µM [5] | CLhep predicted at 1 µM [11] | Drug uptake(free) [16] | bioavailability [17] | Kp uu at 4 h [18] | Cp(f) [19] | Cp(f) [20] | Kp uu at 1 h [21] | clearance [22] | Drug uptake(free) [23] | also measured |
| --- | --- | --- | --- | --- | --- | --- | --- | --- | --- | --- | --- | --- | --- | --- |
| CN1C(=O)[C@]2(CC(C)(C)Cc3ccc(-c4cccnc4F)cc32)N=C1N | 24 mL/min/kg | 3 mL/min/kg | 12 mL/min/kg | 26 mL/min/kg | 60 mL/min/kg | – | – | – | – | – | – | – | – | Cp(f) [2]: 304 nM; concentration at 5 h [6]: 247 nM; Drug uptake(free) [7]: 11 nM; Kp uu at 5 h [8]: 0.037; Cp(f) [9]: 562 nM; concentration at 5 h [10]: 20 nM |
| CC1(C)Cc2ccc(-c3cncnc3)cc2[C@@]2(COC(N)=N2)C1 | 23 mL/min/kg | 3 mL/min/kg | 29 mL/min/kg | 12 mL/min/kg | 28 mL/min/kg | – | – | – | – | – | – | – | – | Cp(f) [12]: 3019 nM; concentration at 3 h [13]: 5610 nM; Cp(f) [14]: 6673 nM; concentration at 3 h [15]: 888 nM |
| CC1(C)Cc2ccc(-c3cncnc3)cc2C2(COC(N)=N2)C1 (racemic) | 16 mL/min/kg | – | – | – | – | 120 nM | 34% | 1.1 | 120 nM | 12 nM | 1 | 126 mL/min/kg | 13 nM | – |
| CN1C(=O)C2(CC(C)(C)Sc3ccc(-c4cc(F)cc(Cl)c4)cc32)N=C1N (racemic) | 47 mL/min/kg | – | – | – | – | 0.7 nM | 52% | 0.46 | 2.2 nM | 3.6 nM | 0.29 | 69 mL/min/kg | 1.6 nM | – |
| CN1C(=O)C2(CC(C)(C)Cc3ccc(-c4cccnc4F)cc32)N=C1N (racemic) | 59 mL/min/kg | – | – | – | – | 3.7 nM | 62% | 0.18 | 47 nM | 29 nM | 0.08 | 67 mL/min/kg | 5.1 nM | – |
| CN1C(=O)C2(CC(C)(C)Oc3ccc(-c4cc(F)cc(Cl)c4)cc32)N=C1N (racemic) | 15 mL/min/kg | – | – | – | – | 3.8 nM | 79% | 0.22 | 42 nM | 32 nM | 0.09 | 12 mL/min/kg | 7 nM | – |
